Measured values: ChEMBL document CHEMBL4052605, “Lissoclibadin 1, a Polysulfur Aromatic Alkaloid from the Indonesian Ascidian Lissoclinum cf. badium, Induces Caspase-Dependent Apoptosis in Human Colon Cancer Cells and Suppresses Tumor Growth in Nude Mice” (J Nat Prod, 2017)
Active and inactive are the calls of the source. The calls are words filed in the database; no cut-off is given here.

Tests used:
NCI-H28 [1] = assay: Antiproliferative activity against human NCI-H28 cells assessed as effect on cell adhesion after 24 hrs by light microscopic analysis; assay type: functional, cell-based
Summary of the method: (§1)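 Cancer cells treated with 0−10 μM and examined by light microscopy for changes in cell adhesion and morphology.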

NCI-H28 [2] = assay: Antiproliferative activity against human NCI-H28 cells assessed as effect on cell morphology up to 10 uM after 24 hrs by light microscopic analysis; assay type: functional, cell-based; summary of the method: as §1
MCF7 [3] = assay: Antiproliferative activity against human MCF7 cells assessed as effect on cell morphology after 24 hrs by light microscopic analysis; assay type: functional, cell-based; summary of the method: as §1
HCT-15 [4] = assay: Antiproliferative activity against human HCT15 cells assessed as effect on cell adhesion up to 10 uM after 24 hrs by light microscopic analysis; assay type: functional, cell-based; summary of the method: as §1
NCI-H28 [5] = assay: Antiproliferative activity against human NCI-H28 cells assessed as nuclear fragmentation at 10 uM after 24 hrs by Hoechst-33258 staining-based fluorescent microscopic analysis; assay type: functional, cell-based
Summary of the method: (§2)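 Cells at 5 × 10^4 cells/mL precultured 24 h, then treated 24 h (HCT-15 at 5 μM; HeLa-S3, MCF-7, NCI-H28 at 10 μM). Cells trypsinized, washed in PBS, fixed in 1.0% paraformaldehyde at 4 °C for 15 min, stained with 1 mg/mL Hoechst-33258 at 4 °C for 15 min. After washing, mounted in antifade reagent and examined by fluorescence microscopy.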

HCT-15 [6] = assay: Induction of apoptosis in human HCT15 cells assessed as effect on cell morphology at 5 uM in presence of pan-caspase inhibitor z-VAD-fmk by light microscopic analysis; assay type: functional, cell-based
HCT-15 [7] = assay: Induction of apoptosis in human HCT15 cells assessed as early apoptotic cells at 5 uM after 6 hrs by annexin V-FITC/propidium iodide staining-based flow cytometric analysis relative to control; assay type: functional
Summary of the method: (§3)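 HCT-15 cells at 5 × 10^4 cells/mL precultured 24 h, then given 5.0 μM in DMSO or DMSO alone (final 0.1%) for 3, 6, 12 or 24 h. Adherent cells trypsinized, pooled, stained with annexin V-FITC and PI, and analysed by flow cytometry. Early apoptosis = annexin V+/PI−; late = annexin V+/PI+. Three independent experiments, mean ± SD.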

HCT-15 [8] = assay: Induction of apoptosis in human HCT15 cells assessed as effect on cell adhesion at 5 uM in presence of caspase-9 inhibitor z-LEHD-fmk by light microscopic analysis; assay type: functional, cell-based
HCT-15 [9] = assay: Antiproliferative activity against human HCT15 cells assessed as effect on cell morphology up to 10 uM after 24 hrs by light microscopic analysis; assay type: functional, cell-based; summary of the method: as §1
MCF7 [10] = assay: Antiproliferative activity against human MCF7 cells assessed as effect on cell morphology up to 10 uM after 24 hrs by light microscopic analysis; assay type: functional, cell-based; summary of the method: as §1
HCT-15 [11] = assay: Induction of apoptosis in human HCT15 cells assessed as effect on cell morphology at 5 uM in presence of caspase-8 inhibitor z-IETD-fmk by light microscopic analysis; assay type: functional, cell-based
HCT-15 [12] = assay: Antiproliferative activity against human HCT15 cells after 24 hrs by WST-1 assay; assay type: functional, cell-based; settings: HCT-15, 24 h
Summary of the method: (§4)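 WST-1 viability assay. Cells seeded at 5 × 10^3 per well and grown 24 h, then given lissoclibadins at 0.1−40 μM (etoposide 1.0−100 μM) in triplicate for 24 h. WST-1 added and absorbance read 4 h later at 450 nm, background subtracted at 650 nm. Viability expressed as % of control; IC50 taken as 50% inhibition of viability. Three experiments, mean ± SD.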

HCT-15 [13] = assay: Antiproliferative activity against human HCT15 cells assessed as fragmentation of nuclei at 5 uM after 24 hrs by Hoechst-33258 staining-based fluorescent microscopic analysis; assay type: functional, cell-based; summary of the method: as §2
HeLa S3 [14] = assay: Antiproliferative activity against human HeLaS3 cells assessed as fragmentation of nuclei at 10 uM after 24 hrs by Hoechst-33258 staining-based fluorescent microscopic analysis; assay type: functional, cell-based; summary of the method: as §2
HCT-15 [15] = assay: Induction of apoptosis in human HCT15 cells assessed as late apoptotic cells at 5 uM by annexin V-FITC/propidium iodide staining-based flow cytometric analysis; assay type: functional, cell-based; settings: TDE = time-dependent effect; summary of the method: as §3
HCT-15 [16] = assay: Antitumor activity against human HCT15 cells xenografted in BALB/c nu/nu athymic mouse assessed as tumor growth inhibition at 5 mg/kg administered intratumorally on day 0, 2, 4, 6, 8 and 10 measured up to 28 days; assay type: functional, organism-based
Summary of the method: (§5)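 Female 6-week-old Balb/c nu/nu mice injected subcutaneously in the lower back with HCT-15 cells (1 × 10^8/mL) mixed 1:1 with Matrigel. Once tumors reached 50−100 mm3 (day 0), mice were randomized, 6 per group. Dosing was intratumoral in PBS with 5% DMSO and 5% glucose on days 0, 2, 4, 6, 8 and 10; controls received vehicle. Tumor volume (L×W×D×π/6) and body weight measured every other day to day 28.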

MCF7 [17] = assay: Antiproliferative activity against human MCF7 cells assessed as effect on cell adhesion after 24 hrs by light microscopic analysis; assay type: functional, cell-based; summary of the method: as §1
HCT-15 [18] = assay: Induction of apoptosis in human HCT15 cells assessed as early apoptotic cells at 5 uM after 3 hrs by annexin V-FITC/propidium iodide staining-based flow cytometric analysis relative to control; assay type: functional; summary of the method: as §3
HCT-15 [19] = assay: Induction of apoptosis in human HCT15 cells assessed as effect on cell morphology at 5 uM in presence of caspase-9 inhibitor z-LEHD-fmk by light microscopic analysis; assay type: functional, cell-based
HeLa S3 [20] = assay: Antiproliferative activity against human HeLaS3 cells assessed as effect on cell adhesion up to 10 uM after 24 hrs by light microscopic analysis; assay type: functional, cell-based; summary of the method: as §1
MCF7 [21] = assay: Antiproliferative activity against human MCF7 cells assessed as effect on cell adhesion up to 10 uM after 24 hrs by light microscopic analysis; assay type: functional, cell-based; summary of the method: as §1
HCT-15 [22] = assay: Antiproliferative activity against human HCT15 cells assessed as nuclear chromatin condensation at 5 uM after 24 hrs by Hoechst-33258 staining-based fluorescent microscopic analysis; assay type: functional, cell-based; summary of the method: as §2
HCT-15 [23] = assay: Induction of apoptosis in human HCT15 cells at 5 uM after 12 hrs in presence of caspase-8 inhibitor z-IETD-fmk by annexin V-FITC/propidium iodide staining-based flow cytometric analysis; assay type: functional, cell-based
Summary of the method: (§6)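 HCT-15 cells at 5 × 10^4 cells/mL precultured 24 h, then given z-VAD-fmk, z-IETD-fmk or z-LEHD-fmk at 50 μM for 30 min before 5.0 μM compound in DMSO (DMSO final 0.1%). Annexin V-FITC/PI staining read by flow cytometry. Three independent experiments, mean ± SD; one-way ANOVA with Bonferroni post hoc tests.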

HeLa S3 [24] = assay: Antiproliferative activity against human HeLaS3 cells assessed as nuclear chromatin condensation at 10 uM after 24 hrs by Hoechst-33258 staining-based fluorescent microscopic analysis; assay type: functional, cell-based; summary of the method: as §2
MCF7 [25] = assay: Antiproliferative activity against human MCF7 cells assessed as nuclear chromatin condensation at 10 uM after 24 hrs by Hoechst-33258 staining-based fluorescent microscopic analysis; assay type: functional, cell-based; summary of the method: as §2
HeLa S3 [26] = assay: Antiproliferative activity against human HeLaS3 cells assessed as effect on cell morphology after 24 hrs by light microscopic analysis; assay type: functional, cell-based; summary of the method: as §1
HCT-15 [27] = assay: Antiproliferative activity against human HCT15 cells assessed as effect on cell morphology after 24 hrs by light microscopic analysis; assay type: functional, cell-based; summary of the method: as §1
HCT-15 [28] = assay: Antiproliferative activity against human HCT15 cells assessed as effect on cell adhesion after 24 hrs by light microscopic analysis; assay type: functional, cell-based; summary of the method: as §1
NCI-H28 [29] = assay: Antiproliferative activity against human NCI-H28 cells assessed as nuclear chromatin condensation at 10 uM after 24 hrs by Hoechst-33258 staining-based fluorescent microscopic analysis; assay type: functional, cell-based; summary of the method: as §2
NCI-H28 [30] = assay: Antiproliferative activity against human NCI-H28 cells assessed as effect on cell morphology after 24 hrs by light microscopic analysis; assay type: functional, cell-based; summary of the method: as §1
NCI-H28 [31] = assay: Antiproliferative activity against human NCI-H28 cells after 24 hrs by WST-1 assay; assay type: functional, cell-based; settings: NCI-H28, 24 h; summary of the method: as §4
HeLa S3 [32] = assay: Antiproliferative activity against human HeLaS3 cells after 24 hrs by WST-1 assay; assay type: functional, cell-based; settings: HeLa S3, 24 h; summary of the method: as §4
HeLa S3 [33] = assay: Antiproliferative activity against human HeLaS3 cells assessed as effect on cell adhesion after 24 hrs by light microscopic analysis; assay type: functional, cell-based; summary of the method: as §1
HCT-15 [34] = assay: Antitumor activity against human HCT15 cells xenografted in BALB/c nu/nu athymic mouse assessed as tumor growth inhibition at 25 mg/kg/day administered intratumorally on day 0, 2, 4, 6, 8 and 10 measured on day 28 post dose relative to control; assay type: functional; settings: read-out: TGI; summary of the method: as §5
HCT-15 [35] = assay: Induction of apoptosis in human HCT15 cells assessed as effect on cell adhesion at 5 uM in presence of pan-caspase inhibitor z-VAD-fmk by light microscopic analysis; assay type: functional, cell-based
HCT-15 [36] = assay: Induction of apoptosis in human HCT15 cells assessed as early apoptotic cells at 5 uM after 24 hrs by annexin V-FITC/propidium iodide staining-based flow cytometric analysis relative to control; assay type: functional; summary of the method: as §3
HeLa S3 [37] = assay: Antiproliferative activity against human HeLaS3 cells assessed as effect on cell morphology up to 10 uM after 24 hrs by light microscopic analysis; assay type: functional, cell-based; summary of the method: as §1
MCF7 [38] = assay: Antiproliferative activity against human MCF7 cells assessed as fragmentation of nuclei at 10 uM after 24 hrs by Hoechst-33258 staining-based fluorescent microscopic analysis; assay type: functional, cell-based; summary of the method: as §2
NCI-H28 [39] = assay: Antiproliferative activity against human NCI-H28 cells assessed as effect on cell adhesion up to 10 uM after 24 hrs by light microscopic analysis; assay type: functional, cell-based; summary of the method: as §1
Mus musculus = assay: Toxicity in BALB/c nu/nu athymic mouse xenografted with human HCT15 cells assessed as body weight loss at 5 to 25 mg/kg administered intratumorally treated on day 0, 2, 4, 6, 8 and 10 measured every second day for 28 days; assay type: organism-based; settings: in vivo, other, 672 h; summary of the method: as §5
HCT-15 [40] = assay: Induction of apoptosis in human HCT15 cells at 5 uM after 12 hrs in presence of caspase-9 inhibitor z-LEHD-fmk by annexin V-FITC/propidium iodide staining-based flow cytometric analysis; assay type: functional, cell-based; summary of the method: as §6
HCT-15 [41] = assay: Induction of apoptosis in human HCT15 cells at 5 uM after 12 hrs in presence of pan-caspase inhibitor z-VAD-fmk by annexin V-FITC/propidium iodide staining-based flow cytometric analysis (reference value: 64%); assay type: functional; summary of the method: as §6
HCT-15 [42] = assay: Induction of apoptosis in human HCT15 cells assessed as effect on cell adhesion at 5 uM in presence of caspase-8 inhibitor z-IETD-fmk by light microscopic analysis; assay type: functional, cell-based
HCT-15 [43] = assay: Induction of apoptosis in human HCT15 cells assessed as early apoptotic cells at 5 uM after 12 hrs by annexin V-FITC/propidium iodide staining-based flow cytometric analysis relative to control; assay type: functional; summary of the method: as §3
MCF7 [44] = assay: Antiproliferative activity against human MCF7 cells after 24 hrs by WST-1 assay; assay type: functional, cell-based; settings: MCF7, 24 h; summary of the method: as §4

IC50 (HCT-15 [12]): 4 µM
IC50 (NCI-H28 [31]): 7.1 µM
IC50 (HeLa S3 [32]): 6.3 µM
IC50 (MCF7 [44]): 7.6 µM
Compound: COc1c(OC)c2c(c(CCN(C)C)c1SC)SSc1c(CCN(C)C)c(SC)c(OC)c(OC)c1Sc1c(OC)c(OC)c(SC)c(CCN(C)C)c1S2 [LISSOCLIBADIN 1]
Activity (NCI-H28 [1]): Dose-dependent effect
Activity (NCI-H28 [2]): Active
Activity (MCF7 [3]): Dose-dependent effect
Activity (HCT-15 [4]): Active
Activity (NCI-H28 [5]): Active
Activity (HCT-15 [6]): Active
Activity (HCT-15 [7]): 37%
Activity (HCT-15 [8]): Active
Activity (HCT-15 [9]): Active
Activity (MCF7 [10]): Active
Activity (HCT-15 [11]): Active
Activity (HCT-15 [13]): Active
Activity (HeLa S3 [14]): Active
Activity (HCT-15 [15]): Tde
TGI (HCT-15 [16]): inactive
Activity (MCF7 [17]): Dose-dependent effect
Activity (HCT-15 [18]): 11%
Activity (HCT-15 [19]): Active
Activity (HeLa S3 [20]): Active
Activity (MCF7 [21]): Active
Activity (HCT-15 [22]): Active
Activity (HCT-15 [23]): Active
Activity (HeLa S3 [24]): Active
Activity (MCF7 [25]): Active
Activity (HeLa S3 [26]): Dose-dependent effect
Activity (HCT-15 [27]): Dose-dependent effect
Activity (HCT-15 [28]): Dose-dependent effect
Activity (NCI-H28 [29]): Active
Activity (NCI-H28 [30]): Dose-dependent effect
Activity (HeLa S3 [33]): Dose-dependent effect
inhibition in vivo at 25 mg/kg/day (HCT-15 [34]): 60%
Activity (HCT-15 [35]): Active
Activity (HCT-15 [36]): 40%
Activity (HeLa S3 [37]): Active
Activity (MCF7 [38]): Active
Activity (NCI-H28 [39]): Active
Activity (Mus musculus): Non-Toxic
Activity (HCT-15 [40]): Active
Activity (HCT-15 [41]): 11%
Activity (HCT-15 [42]): Active
Activity (HCT-15 [43]): 43%
